Reference: article PMC3064798 (Nucleic Acids Research, 2011)
Entries after “also recorded” stand apart in the source; their conditions may differ.

Columns and labels:
[1] = target: TaqFS polymerase (Thermus aquaticus, UniProt P19821, F667Y/G46D); assay: PEP; type: biochemical; conditions: for IC50 values (activity in words): TaqFS, Not Active = no visible +1 band in 377 gel image at 100 μM
Outline: (§1)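 Polymerase end-point assay for single-base incorporation. 5 nM BODIPY-FL-labelled primer-1 was hybridised to 40 nM oligoTemplate-4, with the interrogation base complementary to dU. Absence of a +1 band on the 377 gel image at 100 μM counts as not active. IC50 was averaged from triplicates ± 1 SD. Incorporation bias is the analog IC50 divided by the natural-nucleotide (HOMedUTP) IC50.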

[2] = target: Klenow(exo^−) polymerase (Escherichia coli, UniProt P00582, D355A/E357A); assay: PEP; type: biochemical
Outline: as §1

[3] = target: Taq polymerase (Thermus aquaticus, UniProt P19821); assay: PEP; type: biochemical; conditions: for IC50 values (activity in words): Taq, Not Active = no visible +1 band in 377 gel image at 100 μM
Sequence of Taq polymerase (P19821 whole entry): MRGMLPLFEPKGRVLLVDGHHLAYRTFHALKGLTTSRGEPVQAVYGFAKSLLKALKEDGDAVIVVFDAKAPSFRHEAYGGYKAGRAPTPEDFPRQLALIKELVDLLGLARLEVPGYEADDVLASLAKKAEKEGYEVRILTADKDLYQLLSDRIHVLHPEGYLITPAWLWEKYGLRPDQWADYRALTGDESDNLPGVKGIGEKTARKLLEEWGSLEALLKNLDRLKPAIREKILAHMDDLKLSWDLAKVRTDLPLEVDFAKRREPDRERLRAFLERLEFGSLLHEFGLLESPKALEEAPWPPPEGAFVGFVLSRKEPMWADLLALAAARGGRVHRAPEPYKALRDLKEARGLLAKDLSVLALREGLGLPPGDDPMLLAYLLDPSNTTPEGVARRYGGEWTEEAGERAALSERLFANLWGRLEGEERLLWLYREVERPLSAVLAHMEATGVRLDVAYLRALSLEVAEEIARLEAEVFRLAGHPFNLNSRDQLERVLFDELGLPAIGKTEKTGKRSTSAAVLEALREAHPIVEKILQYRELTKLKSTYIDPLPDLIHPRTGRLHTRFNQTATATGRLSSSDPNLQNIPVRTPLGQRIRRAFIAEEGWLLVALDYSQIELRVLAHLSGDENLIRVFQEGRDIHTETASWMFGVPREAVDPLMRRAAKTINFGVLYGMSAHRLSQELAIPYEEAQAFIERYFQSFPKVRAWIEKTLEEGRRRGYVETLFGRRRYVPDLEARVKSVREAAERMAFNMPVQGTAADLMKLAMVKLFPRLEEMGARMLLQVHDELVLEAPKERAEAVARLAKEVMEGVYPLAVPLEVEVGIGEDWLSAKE
Outline: as §1

[4] = target: T1, Vent(exo^−) polymerase (Thermococcus litoralis, UniProt P30317, D141A/DEL1082-1471/DEL495-1032/E143A); assay: PEP; type: biochemical; conditions: for Incorporation bias (analog IC50/HOMedUTP IC50): Vent(exo^−)
T1 sequence (P30317 with tags, fused parts or gaps D141A/E143A/DEL495-1032/DEL1082-1471): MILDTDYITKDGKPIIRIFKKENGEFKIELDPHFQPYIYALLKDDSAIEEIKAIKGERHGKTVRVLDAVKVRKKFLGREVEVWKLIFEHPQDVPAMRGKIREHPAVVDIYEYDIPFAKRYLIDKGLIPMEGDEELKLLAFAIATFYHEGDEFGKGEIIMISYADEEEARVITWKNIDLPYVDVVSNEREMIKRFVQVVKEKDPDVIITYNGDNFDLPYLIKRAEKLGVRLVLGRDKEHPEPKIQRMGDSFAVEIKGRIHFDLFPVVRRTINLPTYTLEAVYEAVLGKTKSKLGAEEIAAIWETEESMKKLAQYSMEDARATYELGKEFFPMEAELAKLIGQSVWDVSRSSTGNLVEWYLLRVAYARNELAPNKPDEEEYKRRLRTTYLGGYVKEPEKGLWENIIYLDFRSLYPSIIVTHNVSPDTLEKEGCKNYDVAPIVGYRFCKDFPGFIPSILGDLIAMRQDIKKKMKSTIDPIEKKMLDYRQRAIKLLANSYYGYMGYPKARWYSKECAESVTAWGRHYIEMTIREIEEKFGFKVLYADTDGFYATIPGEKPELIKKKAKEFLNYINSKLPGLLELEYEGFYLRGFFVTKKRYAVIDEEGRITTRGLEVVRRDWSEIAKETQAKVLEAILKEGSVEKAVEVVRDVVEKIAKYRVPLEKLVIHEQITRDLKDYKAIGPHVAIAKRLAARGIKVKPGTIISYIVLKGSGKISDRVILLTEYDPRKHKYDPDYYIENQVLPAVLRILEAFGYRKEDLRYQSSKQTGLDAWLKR
Outline: as §1

[5] = Photochemical cleavage studies; type: physicochemical; conditions: for DT50 values (time at which 50% of 2-nitrobenzyl groups were photochemically cleaved): 365 nm UV, incorporated in primer-1/oligoTemplate-4; for DT50 in sodium azide compared with the FBD solution: 50 mM sodium azide vs FBD; for DT50 faster than the parent dU.I analog: azide solution
Outline: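 Analogs (100 nM final) were incorporated as in PEP on BODIPY-FL primer-1/oligoTemplate-4 (10 nM/80 nM). Reactions were quenched in FBD solution (20% formamide, 10 mM Na2EDTA pH 8.0, Blue Dextran) or 50 mM sodium azide. Samples were irradiated at 365 nm for various times, then iced, mixed with formamide stop solution and run on an AB 377 sequencer. DT50 is the time for 50% cleavage, from triplicates ± 1 SD.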

[6] = target: T2, Bst polymerase (Geobacillus stearothermophilus, UniProt P52026); assay: PEP; type: biochemical
T2 sequence (P52026 1-876): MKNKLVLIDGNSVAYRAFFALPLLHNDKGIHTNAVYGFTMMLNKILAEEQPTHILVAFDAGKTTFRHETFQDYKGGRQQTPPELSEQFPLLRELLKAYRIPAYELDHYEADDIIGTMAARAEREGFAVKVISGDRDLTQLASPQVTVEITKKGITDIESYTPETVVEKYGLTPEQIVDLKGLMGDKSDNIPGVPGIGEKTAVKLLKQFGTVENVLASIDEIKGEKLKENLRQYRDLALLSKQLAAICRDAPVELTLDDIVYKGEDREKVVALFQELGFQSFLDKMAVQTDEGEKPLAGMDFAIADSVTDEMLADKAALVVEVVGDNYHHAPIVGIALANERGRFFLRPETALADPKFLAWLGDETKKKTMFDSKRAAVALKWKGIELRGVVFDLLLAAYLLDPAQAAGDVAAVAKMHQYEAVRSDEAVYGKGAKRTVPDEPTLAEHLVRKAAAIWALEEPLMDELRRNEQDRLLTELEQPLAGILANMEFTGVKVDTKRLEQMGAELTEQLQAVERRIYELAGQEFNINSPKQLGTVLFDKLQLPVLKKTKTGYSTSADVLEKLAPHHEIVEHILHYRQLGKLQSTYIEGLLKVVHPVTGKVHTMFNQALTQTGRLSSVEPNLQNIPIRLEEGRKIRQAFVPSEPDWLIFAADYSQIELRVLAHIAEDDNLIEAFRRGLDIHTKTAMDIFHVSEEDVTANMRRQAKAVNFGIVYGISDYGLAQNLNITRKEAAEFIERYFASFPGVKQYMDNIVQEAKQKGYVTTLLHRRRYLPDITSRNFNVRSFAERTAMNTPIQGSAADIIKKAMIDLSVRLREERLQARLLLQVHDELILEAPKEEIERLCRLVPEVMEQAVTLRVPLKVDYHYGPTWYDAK
Outline: as §1

[7] = target: T1, Vent(exo^−) polymerase; assay: Nucleotide selectivity; type: biochemical; conditions: against a 'G' template base
Outline: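 Base discrimination was measured by PEP assay. OligoTemplate-4 was replaced with 40 nM oligoTemplate-2 or oligoTemplate-5 to give mismatched template bases. For the T—G mismatch, 5 nM BODIPY-FL primer-3 was hybridised to 40 nM oligoTemplate-8. The selectivity ratio is the mismatched IC50 divided by the matched IC50.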

Sequence of TaqFS polymerase (P19821 whole entry G46D/F667Y): as the sequence (P19821 whole entry) above, with G46D, F667Y counted along it

CC(OCc1cn([C@H]2C[C@H](O)[C@@H](COP(=O)(O)OP(=O)(O)OP(=O)(O)O)O2)c(=O)[nH]c1=O)c1ccccc1[N+](=O)[O-] (mixture of isomers) [dU.II, 5-[1-(2-Nitrophenyl)ethyloxy]methyl-2'-deoxyuridine-5’-triphosphate]
IC50 values (activity in words) [1]: no activity at all
IC50 [2]: 2400 ± 100 nM
Incorporation bias (analog IC50/HOMedUTP IC50) ([2]; Klenow(exo^−)): 1500
IC50 values (activity in words) [3]: no activity at all; also recorded: Not Active^a
IC50 [4]: 2.2 ± 0.2 nM
Incorporation bias (analog IC50/HOMedUTP IC50) [4]: 1.6
DT50 values (time at which 50% of 2-nitrobenzyl groups were photochemically cleaved) ([5]; 50 mM NaN3): 2.0 ± 0.1 s
DT50 in sodium azide compared with the FBD solution [5]: approximately three-fold lower
DT50 values (time at which 50% of 2-nitrobenzyl groups were photochemically cleaved) ([5]; FBD solution): 7.4 ± 1.2 s
DT50 faster than the parent dU.I analog [5]: 33-60%
IC50 [6]: 3500 ± 200 nM
Incorporation bias (analog IC50/HOMedUTP IC50) ([6]; Bst): 1600

CC(C)C(OCc1cn([C@H]2C[C@H](O)[C@@H](COP(=O)(O)OP(=O)(O)OP(=O)(O)O)O2)c(=O)[nH]c1=O)c1ccccc1[N+](=O)[O-] (mixture of isomers) [dU.III, 5-[1-(2-Nitrophenyl)-2-methyl-propyloxy]methyl-2'-deoxyuridine-5’-triphosphate]
IC50 values (activity in words) [1]: none of the Family A polymerases showed any activity
Selectivity ratio (mismatched IC50/matched IC50) [7]: poorly extending the primer before revealing inhibitory effects
IC50 values (activity in words) ([2]; Klenow(exo^−), Not Active = no visible +1 band in 377 gel image at 100 μM): Not Active^a
IC50 values (activity in words) [3]: none of the Family A polymerases showed any activity; also recorded: Not Active^a
IC50 [4]: 5.9 ± 0.7 nM
Incorporation bias (analog IC50/HOMedUTP IC50) [4]: 4.2
DT50 values (time at which 50% of 2-nitrobenzyl groups were photochemically cleaved) ([5]; 50 mM NaN3): 2.4 ± 0.2 s
DT50 in sodium azide compared with the FBD solution [5]: approximately three-fold lower
DT50 values (time at which 50% of 2-nitrobenzyl groups were photochemically cleaved) ([5]; FBD solution): 8.8 ± 0.8 s
DT50 faster than the parent dU.I analog [5]: 33-60%
IC50 values (activity in words) ([6]; Bst, Not Active = no visible +1 band in 377 gel image at 100 μM): none of the Family A polymerases showed any activity; also recorded: Not Active^a

O=c1[nH]c(=O)n([C@H]2C[C@H](O)[C@@H](COP(=O)(O)OP(=O)(O)OP(=O)(O)O)O2)cc1COCc1ccccc1[N+](=O)[O-] [dU.I, 5-(2-Nitrobenzyloxy)methyl-2'-deoxyuridine-5’-triphosphate]
IC50 [1]: 25000 nM
IC50 [2]: 48 ± 4 nM
Incorporation bias (analog IC50/HOMedUTP IC50) ([2]; Klenow(exo^−)): 30
IC50 [3]: 50000 nM
IC50 [4]: 2 ± 0.1 nM
Incorporation bias (analog IC50/HOMedUTP IC50) [4]: 1.4
DT50 values (time at which 50% of 2-nitrobenzyl groups were photochemically cleaved) ([5]; 50 mM NaN3): 3.2 ± 0.1 s
DT50 in sodium azide compared with the FBD solution [5]: approximately three-fold lower
DT50 values (time at which 50% of 2-nitrobenzyl groups were photochemically cleaved) ([5]; FBD solution): 8.7 ± 0.9 s
IC50 [6]: 98 ± 13 nM
Incorporation bias (analog IC50/HOMedUTP IC50) ([6]; Bst): 45
